In ChEMBL document CHEMBL1145501, “Effect of macrolide usage on emergence of erythromycin-resistant Campylobacter isolates in chickens” (2007):
Converted amounts (≈) assume the structure as drawn. The source made the active and inactive calls. No cut-off for these calls is given here.

How the values were obtained:
Campylobacter jejuni [1] = assay: Antimicrobial activity against Campylobacter jejuni 700819 mutant 9 by agar dilution method; format: functional
Method in brief: (§1)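 MIC by CLSI agar dilution. Campylobacter was grown on Mueller-Hinton medium at 42°C under microaerobic conditions. Ery-resistant mutants were selected either in vitro, by plating late-log antibiotic-free broth cultures on MH agar with 2, 4 or 8 μg/ml Ery for 2 days, or from tylosin-exposed chickens.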

Campylobacter jejuni [2] = assay: Antimicrobial activity against Campylobacter jejuni 700819 mutant 4 by agar dilution method; format: functional; method in brief: as §1
Campylobacter coli [3] = assay: Antimicrobial activity against Campylobacter coli MR32D by agar dilution method; format: functional
Method in brief: (§2)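 Erythromycin MIC by agar dilution per CLSI (formerly NCCLS). Strains were grown on Mueller-Hinton agar or in MH broth at 42°C under microaerobic conditions. MH media were supplemented with various amounts of Ery.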

Campylobacter jejuni [4] = assay: Antimicrobial activity against Campylobacter jejuni 700819 mutant 8 with cmeB mutation by agar dilution method; format: functional
Method in brief: (§3)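 cmeB knockouts were made by biphasic natural transformation, using genomic DNA of 11168B (cmeB::kan) as donor. Transformants were selected on 30 μg/ml kanamycin and the insertion confirmed by PCR. The isogenic mutants were then MIC-tested by agar dilution on MH medium at 42°C under microaerobic conditions.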

Campylobacter jejuni [5] = assay: Antimicrobial activity against Campylobacter jejuni 700819 mutant 6/A2074G and cmeB mutation by agar dilution method; format: functional; method in brief: as §3
Campylobacter jejuni [6] = assay: Effect on Campylobacter jejuni S3B mutant colonization at 8 ug/ml; format: functional, organism-based
Method in brief: (§4)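 Chickens colonized with C. jejuni were sampled by cloacal swabs. Serial dilutions were plated on selective MH agar with and without 8 μg/ml Ery and counted after 48 h at 42°C under microaerobic conditions, giving the Ery-nonsusceptible fraction per bird. Detection limit was about 100 CFU/g feces.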

Campylobacter jejuni [7] = assay: Antimicrobial activity against Campylobacter jejuni S3BE8-1 mutant by agar dilution method; format: functional; method in brief: as §1
Campylobacter jejuni [8] = assay: Antimicrobial activity against Campylobacter jejuni 700819 mutant 12 by agar dilution method; format: functional; method in brief: as §1
Campylobacter jejuni [9] = assay: Antimicrobial activity against Campylobacter jejuni 700819 mutant 7 by agar dilution method; format: functional; method in brief: as §1
Campylobacter jejuni [10] = assay: Antimicrobial activity against Campylobacter jejuni S3B by agar dilution method; format: functional; method in brief: as §2
Campylobacter coli [11] = assay: Antimicrobial activity against Campylobacter coli RN14BE8-3 mutant by agar dilution method; format: functional; method in brief: as §1
Campylobacter coli [12] = assay: Antimicrobial activity against Campylobacter coli RN14BE4-3 mutant with cmeB mutation by agar dilution method; format: functional; method in brief: as §3
Campylobacter jejuni [13] = assay: Antimicrobial activity against Campylobacter jejuni 700819 mutant 5/A2074G and cmeB mutation by agar dilution method; format: functional; method in brief: as §3
Campylobacter jejuni [14] = assay: Antimicrobial activity against Campylobacter jejuni S3BE2-2 mutant by agar dilution method; format: functional; method in brief: as §1
Campylobacter jejuni [15] = assay: Antimicrobial activity against Campylobacter jejuni 700819 mutant 1 with cmeB mutation by agar dilution method; format: functional; method in brief: as §3
Campylobacter jejuni [16] = assay: Antimicrobial activity against Campylobacter jejuni 700819 mutant 6 by agar dilution method; format: functional; method in brief: as §1
Campylobacter jejuni [17] = assay: Antimicrobial activity against Campylobacter jejuni 700819 mutant 3 by agar dilution method; format: functional; method in brief: as §1
Campylobacter jejuni [18] = assay: Antimicrobial activity against Campylobacter jejuni 700819 mutant 7 with cmeB mutation by agar dilution method; format: functional; method in brief: as §3
Campylobacter coli [19] = assay: Antimicrobial activity against Campylobacter coli MR32DE4-1 mutant by agar dilution method; format: functional; method in brief: as §1
Campylobacter jejuni [20] = assay: Antimicrobial activity against Campylobacter jejuni 700819 mutant 1 by agar dilution method; format: functional; method in brief: as §1
Campylobacter jejuni [21] = assay: Antimicrobial activity against Campylobacter jejuni 700819 mutant 11 by agar dilution method; format: functional; method in brief: as §1
Campylobacter jejuni [22] = assay: Effect on Campylobacter jejuni 700819 mutant colonization at 8 ug/ml; format: functional, organism-based; method in brief: as §4
Campylobacter jejuni [23] = assay: Antimicrobial activity against Campylobacter jejuni 700819 mutant 12 with cmeB mutation by agar dilution method; format: functional; method in brief: as §3
Campylobacter jejuni [24] = assay: Antimicrobial activity against Campylobacter jejuni 700819 by agar dilution method; format: functional; method in brief: as §2
Campylobacter jejuni [25] = assay: Antimicrobial activity against Campylobacter jejuni 700819 mutant 2 by agar dilution method; format: functional; method in brief: as §1
Campylobacter jejuni [26] = assay: Antimicrobial activity against Campylobacter jejuni 700819 mutant 2 with cmeB mutation by agar dilution method; format: functional; method in brief: as §3
Campylobacter jejuni [27] = assay: Antimicrobial activity against Campylobacter jejuni 700819 mutant 11 with cmeB mutation by agar dilution method; format: functional; method in brief: as §3
Campylobacter jejuni [28] = assay: Antimicrobial activity against Campylobacter jejuni 700819 mutant 3 with cmeB mutation by agar dilution method; format: functional; method in brief: as §3
Campylobacter jejuni [29] = assay: Antimicrobial activity against Campylobacter jejuni 700819 mutant 10 with cmeB mutation by agar dilution method; format: functional; method in brief: as §3
Campylobacter jejuni [30] = assay: Antimicrobial activity against Campylobacter jejuni 700819 with cmeB mutation by agar dilution method; format: functional; method in brief: as §3
Campylobacter coli [31] = assay: Antimicrobial activity against Campylobacter coli AW-II-37 by agar dilution method; format: functional; method in brief: as §1
Campylobacter coli [32] = assay: Antimicrobial activity against Campylobacter coli AW-II-35 by agar dilution method; format: functional; method in brief: as §1
Campylobacter jejuni [33] = assay: Antimicrobial activity against Campylobacter jejuni S3B with cmeB mutation by agar dilution method; format: functional; method in brief: as §3
Campylobacter coli [34] = assay: Antimicrobial activity against Campylobacter coli AW-ll-35/AW-ll-37 mutant in chickens assessed as reduction in colonization; format: functional, organism-based
Method in brief: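 Campylobacter-free broiler chickens were orally dosed with a mixed C. coli AW-II-35 + AW-II-37 culture (10⁷ CFU/bird). Five days later one group received tylosin in drinking water (0.53 g/liter, about 110 mg/kg/day) for 3 days; a parallel group was left untreated. Cloacal swabs were serially plated on selective MH, counted after 48 h at 42°C, and compared by t test on log₁₀ CFU/g feces (P<0.01).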

Campylobacter jejuni [35] = assay: Antimicrobial activity against Campylobacter jejuni 700819 mutant 10 by agar dilution method; format: functional; method in brief: as §1
Campylobacter jejuni [36] = assay: Antimicrobial activity against Campylobacter jejuni S3BE4-3 mutant by agar dilution method; format: functional; method in brief: as §1
Campylobacter coli [37] = assay: Antimicrobial activity against Campylobacter coli RN14BE4-2 mutant by agar dilution method; format: functional; method in brief: as §1
Campylobacter coli [38] = assay: Antimicrobial activity against Campylobacter coli MR32DE8-1 mutant by agar dilution method; format: functional; method in brief: as §1
Campylobacter jejuni [39] = assay: Antimicrobial activity against Campylobacter jejuni S3BE4-2 mutant by agar dilution method; format: functional; method in brief: as §1
Campylobacter jejuni [40] = assay: Antimicrobial activity against Campylobacter jejuni S3BE2-2 mutant with cmeB mutation by agar dilution method; format: functional; method in brief: as §3
Campylobacter coli [41] = assay: Antimicrobial activity against Campylobacter coli RN14B by agar dilution method; format: functional; method in brief: as §2
Campylobacter coli [42] = assay: Antimicrobial activity against Campylobacter coli RN14BE8-1 mutant by agar dilution method; format: functional; method in brief: as §1
Campylobacter jejuni [43] = assay: Antimicrobial activity against Campylobacter jejuni 700819 mutant 5 by agar dilution method; format: functional; method in brief: as §1
Campylobacter jejuni [44] = assay: Antimicrobial activity against Campylobacter jejuni 700819 mutant 4/A2074G and cmeB mutation by agar dilution method; format: functional; method in brief: as §3
Campylobacter coli [45] = assay: Antimicrobial activity against Campylobacter coli RN14B with cmeB mutation by agar dilution method; format: functional; method in brief: as §3
Campylobacter jejuni [46] = assay: Antimicrobial activity against Campylobacter jejuni 700819 mutant 9 with cmeB mutation by agar dilution method; format: functional; method in brief: as §3
Campylobacter jejuni [47] = assay: Antimicrobial activity against Campylobacter jejuni 700819 mutant 8 by agar dilution method; format: functional; method in brief: as §1
Campylobacter coli [48] = assay: Antimicrobial activity against Campylobacter coli RN14BE4-3 mutant by agar dilution method; format: functional; method in brief: as §1
Campylobacter jejuni [49] = assay: Antimicrobial activity against Campylobacter jejuni S3BE4-1 mutant by agar dilution method; format: functional; method in brief: as §1
Campylobacter coli [50] = assay: Antimicrobial activity against Campylobacter coli RN14BE8-2 mutant by agar dilution method; format: functional; method in brief: as §1
Campylobacter coli [51] = assay: Antimicrobial activity against Campylobacter coli RN14BE4-2/A2074G and cmeB mutation by agar dilution method; format: functional; method in brief: as §3

Work on `CC[C@H]1OC(=O)[C@H](C)[C@@H](O[C@H]2C[C@@](C)(OC)[C@@H](O)[C@H](C)O2)[C@H](C)[C@@H](O[C@@H]2O[C@H](C)C[C@H](N(C)C)[C@H]2O)[C@](C)(O)C[C@@H](C)C(=O)[C@H](C)[C@@H](O)[C@]1(C)O` [ERYTHROMYCIN] yielded an MIC (Campylobacter jejuni [1]) of 32 µg/mL (≈ 43.6 µM), an MIC (Campylobacter jejuni [2]) of over 512 µg/mL and an MIC (Campylobacter coli [3]) of 2 µg/mL (≈ 2.73 µM). For the same molecule, the MIC (Campylobacter jejuni [4]) was 0.25 µg/mL (≈ 0.341 µM), the MIC (Campylobacter jejuni [5]) was 32 µg/mL (≈ 43.6 µM) and the Activity (Campylobacter jejuni [6]) was “Active”. It also gave an MIC (Campylobacter jejuni [7]) of 256 µg/mL (≈ 349 µM), an MIC (Campylobacter jejuni [8]) of 8 µg/mL (≈ 10.9 µM) and an MIC (Campylobacter jejuni [9]) of 8 µg/mL (≈ 10.9 µM). The MIC (Campylobacter jejuni [10]) was 2 µg/mL (≈ 2.73 µM), the MIC (Campylobacter coli [11]) was 32 µg/mL (≈ 43.6 µM) and the MIC (Campylobacter coli [12]) was 0.125 µg/mL (≈ 0.17 µM). For the same molecule, the MIC (Campylobacter jejuni [13]) was 32 µg/mL (≈ 43.6 µM), the MIC (Campylobacter jejuni [14]) was 256 µg/mL (≈ 349 µM) and the MIC (Campylobacter jejuni [15]) was 0.25 µg/mL (≈ 0.341 µM). The MIC (Campylobacter jejuni [16]) was over 512 µg/mL, the MIC (Campylobacter jejuni [17]) was 32 µg/mL (≈ 43.6 µM) and the MIC (Campylobacter jejuni [18]) was 0.25 µg/mL (≈ 0.341 µM). The MIC (Campylobacter coli [19]) was 8 µg/mL (≈ 10.9 µM), the MIC (Campylobacter jejuni [20]) was 8 µg/mL (≈ 10.9 µM) and the MIC (Campylobacter jejuni [21]) was 8 µg/mL (≈ 10.9 µM). The Activity (Campylobacter jejuni [22]) was “Active”, the MIC (Campylobacter jejuni [23]) was 0.25 µg/mL (≈ 0.341 µM) and the MIC (Campylobacter jejuni [24]) was 2 µg/mL (≈ 2.73 µM). For the same molecule, the MIC (Campylobacter jejuni [25]) was 8 µg/mL (≈ 10.9 µM), the MIC (Campylobacter jejuni [26]) was 0.125 µg/mL (≈ 0.17 µM) and the MIC (Campylobacter jejuni [27]) was 0.25 µg/mL (≈ 0.341 µM). The MIC (Campylobacter jejuni [28]) was 0.25 µg/mL (≈ 0.341 µM), the MIC (Campylobacter jejuni [29]) was 0.125 µg/mL (≈ 0.17 µM) and the MIC (Campylobacter jejuni [30]) was 0.125 µg/mL (≈ 0.17 µM). The MIC (Campylobacter coli [31]) was 0.125 µg/mL (≈ 0.17 µM), the MIC (Campylobacter coli [32]) was 0.125 µg/mL (≈ 0.17 µM) and the MIC (Campylobacter jejuni [33]) was 1 µg/mL (≈ 1.36 µM). The Activity (Campylobacter coli [34]) was “Active”, the MIC (Campylobacter jejuni [35]) was 8 µg/mL (≈ 10.9 µM) and the MIC (Campylobacter jejuni [36]) was 128 µg/mL (≈ 174 µM). The MIC (Campylobacter coli [37]) was 8 µg/mL (≈ 10.9 µM), the MIC (Campylobacter coli [38]) was 32 µg/mL (≈ 43.6 µM) and the MIC (Campylobacter jejuni [39]) was 32 µg/mL (≈ 43.6 µM). For the same molecule, the MIC (Campylobacter jejuni [40]) was 0.125 µg/mL (≈ 0.17 µM), the MIC (Campylobacter coli [41]) was 2 µg/mL (≈ 2.73 µM) and the MIC (Campylobacter coli [42]) was 32 µg/mL (≈ 43.6 µM). The MIC (Campylobacter jejuni [43]) was over 512 µg/mL, the MIC (Campylobacter jejuni [44]) was 32 µg/mL (≈ 43.6 µM) and the MIC (Campylobacter coli [45]) was 0.125 µg/mL (≈ 0.17 µM). It also gave an MIC (Campylobacter jejuni [46]) of 0.25 µg/mL (≈ 0.341 µM), an MIC (Campylobacter jejuni [47]) of 16 µg/mL (≈ 21.8 µM) and an MIC (Campylobacter coli [48]) of 32 µg/mL (≈ 43.6 µM). For the same molecule, the MIC (Campylobacter jejuni [49]) was 32 µg/mL (≈ 43.6 µM), the MIC (Campylobacter coli [50]) was 32 µg/mL (≈ 43.6 µM) and the MIC (Campylobacter coli [51]) was 0.125 µg/mL (≈ 0.17 µM).
